Measurements: ChEMBL document CHEMBL4382271, “Eucalypglobulusals A-J, Formyl-Phloroglucinol-Terpene Meroterpenoids from Eucalyptus globulus Fruits” (J Nat Prod, 2018)
Calls of active or inactive are those of the source. No cut-off for these calls is given here.

Columns and labels:
HCT-116 = test: Cytotoxicity against human HCT116 cells by MTT assay; type: functional, cell-based
CCRF-CEM = test: Cytotoxicity against human CCRF-CEM cells by MTT assay; type: functional, cell-based
DU-145 = test: Cytotoxicity against human DU145 cells by MTT assay; type: functional, cell-based
Huh-7 = test: Cytotoxicity against human HuH7 cells by MTT assay; type: functional, cell-based
A549 = test: Cytotoxicity against human A549 cells by MTT assay; type: functional, cell-based
[1] = molecular target: T1, DNA topoisomerase I (Bos taurus) (UniProt F1MN93); test: Inhibition of calf thymus topoisomerase-1-mediated supercoiled pBR322 DNA unwinding at 25 uM preincubated with DNA for 10 mins followed by enzyme addition and measured after 30 mins by agarose gel electrophoresis assay
T1 sequence (whole entry): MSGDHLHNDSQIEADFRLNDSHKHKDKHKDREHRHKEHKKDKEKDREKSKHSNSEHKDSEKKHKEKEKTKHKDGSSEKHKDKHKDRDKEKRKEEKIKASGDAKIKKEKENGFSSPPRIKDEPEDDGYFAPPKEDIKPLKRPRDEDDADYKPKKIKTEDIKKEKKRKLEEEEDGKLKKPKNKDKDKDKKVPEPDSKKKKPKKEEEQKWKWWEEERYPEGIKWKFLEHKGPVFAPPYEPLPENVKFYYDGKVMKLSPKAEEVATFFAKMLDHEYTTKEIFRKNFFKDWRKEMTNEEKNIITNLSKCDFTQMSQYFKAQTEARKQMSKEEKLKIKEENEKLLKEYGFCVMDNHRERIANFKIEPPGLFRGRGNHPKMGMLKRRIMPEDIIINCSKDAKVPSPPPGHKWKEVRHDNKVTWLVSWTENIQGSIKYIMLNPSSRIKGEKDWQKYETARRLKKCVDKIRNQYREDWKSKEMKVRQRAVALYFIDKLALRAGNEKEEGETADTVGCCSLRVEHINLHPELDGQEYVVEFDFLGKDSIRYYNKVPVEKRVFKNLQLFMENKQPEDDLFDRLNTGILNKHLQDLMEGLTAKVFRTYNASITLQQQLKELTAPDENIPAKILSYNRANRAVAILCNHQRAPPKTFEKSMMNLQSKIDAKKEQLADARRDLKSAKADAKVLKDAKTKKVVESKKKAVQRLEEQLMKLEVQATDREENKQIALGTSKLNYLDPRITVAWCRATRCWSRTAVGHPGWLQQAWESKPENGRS
In short: (§1)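 Top1-mediated unwinding assay with ethidium bromide, a DNA intercalator, as positive control. It tests whether compounds unwind DNA by intercalation.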

[2] = molecular target: T1, DNA topoisomerase I (Bos taurus); test: Inhibition of calf thymus topoisomerase-1-mediated relaxed pBR322 DNA unwinding at 25 uM preincubated with DNA for 10 mins followed by enzyme addition and measured after 30 mins by agarose gel electrophoresis assay; in short: as §1
[3] = molecular target: T1, DNA topoisomerase I (Bos taurus); test: Inhibition of calf thymus topoisomerase-1-mediated supercoiled pBR322 DNA relaxation at 50 uM after 30 mins by agarose gel electrophoresis assay relative to control
In short: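 Top1-mediated plasmid relaxation run at 50 μM test concentration. Camptothecin (CPT) was included as reference inhibitor. Inhibition was expressed as percentage ranges from gel band intensities.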

[4] = molecular target: T1, DNA topoisomerase I (Bos taurus); test: Inhibition of calf thymus topoisomerase-1 assessed as reduction in cleavage complex formation by measuring decrease in nicked form DNA using supercoiled pBR322 DNA as substrate after 30 mins by agarose gel electrophoresis assay

Structure (SMILES)	IC50 (HCT-116)	IC50 (CCRF-CEM)	IC50 (DU-145)	IC50 (Huh-7)	IC50 (A549)	inhibition [1]	inhibition [2]	inhibition [3]	inhibition [4]
COc1cc([C@@H]2c3cc4c(cc3[C@@H](O[C@@H]3O[C@@H]5CO[C@@H](C)O[C@H]5[C@H](O)[C@H]3O)[C@H]3COC(=O)[C@H]23)OCO4)cc(OC)c1O [ETOPOSIDE]	> 10 µM	1.1 µM	> 10 µM	7.4 µM	> 10 µM				
CC(C)C[C@@H](c1c(O)c(C=O)c(O)c(C=O)c1O)[C@@]1(C)CC[C@@H]2[C@@H]1[C@H]1[C@@H](CC[C@@]2(C)O)C1(C)C						inactive	inactive		
CC[n+]1c(-c2ccccc2)c2cc(N)ccc2c2ccc(N)cc21						Active	Active		
C=C(C)[C@@H]1C=C2[C@@H](C)CC[C@@H](Cc3c(O)c(C=O)c(O)c(C(=O)CC(C)C)c3O)[C@]2(C)CC1	9.6 µM	> 10 µM	> 10 µM	> 10 µM	5.2 µM			> 90%	
C=C1/C=C/[C@H](C(C)(C)O)C[C@H]2[C@@H](CC(C)C)c3c(O)c(C=O)c(O)c(C=O)c3O[C@]2(C)CCC1	> 10 µM	3.3 µM	> 10 µM	> 10 µM	> 10 µM			60 to 89%	
CC[C@@]1(O)C(=O)OCc2c1cc1n(c2=O)Cc2cc3ccccc3nc2-1 [CAMPTOTHECIN]	0.013 µM	0.002 µM	0.016 µM	0.0023 µM	0.04 µM			> 90%	
CC(=O)[C@@]12C=C(C(C)C)CC[C@@]1(C)[C@H]([C@@H](CC(C)C)c1c(O)c(C=O)c(O)c(C=O)c1O)C[C@H]2O						inactive	inactive		Dose-dependent effect
CC(C)CC(=O)c1c(O)c(C=O)c(O)c(C[C@@]2(C)CC[C@H]3C2=C[C@H](C(C)(C)O)CC[C@H]3C)c1O	> 10 µM	6.9 µM	> 10 µM	> 10 µM	5.3 µM			> 90%	
CC(C)CC(=O)c1c(O)c(C=O)c(O)c(C[C@@]2(C)CC[C@@H]3[C@@H]2[C@H]2[C@@H](CC[C@@]3(C)O)C2(C)C)c1O [EUCALYPTIN A]	9.6 µM	> 10 µM	8.9 µM	> 10 µM	4.9 µM			> 90%	
